In ChEMBL document CHEMBL4190388, “Discovery and Optimization of Indolyl-Containing 4-Hydroxy-2-Pyridone Type II DNA Topoisomerase Inhibitors Active against Multidrug Resistant Gram-negative Bacteria” (J Med Chem, 2018):
In brackets after ≈: the same amount, converted by molar mass.

Columns and labels:
Escherichia coli [1] = test: Antibacterial activity against fluoroquinolone resistant Escherichia coli SKM18 by CLSI M100-S17 protocol based method; format: functional
Escherichia coli [2] = test: Antibacterial activity against wild type Escherichia coli ATCC 25922 by CLSI M100-S17 protocol based method; format: functional
[3] = Inhibition of Escherichia coli DNA topoisomerase 4 assessed as reduction in decatenation activity using kinetoplast concatenated DNA as substrate after 30 mins by picogreen dye based fluorescence assay
[4] = Inhibition of His tagged Escherichia coli ATCC 25922 DNA gyrase A expressed in Escherichia coli BL21 (DE3) pLysS cells assessed as reduction in enzyme-mediated supercoiling of relaxed plasmid DNA pNO1 after 30 mins in presence of biotinylated TFO1 by fluorescence assay
Escherichia coli [5] = test: Selectivity ratio of MIC for wild type Escherichia coli ATCC 25922 in presence of HSA to MIC for wild type Escherichia coli ATCC 25922; format: functional
Acinetobacter baumannii [6] = test: Antibacterial activity against wild type Acinetobacter baumannii by broth microdilution method; format: functional
In short: (§1)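 MICs were determined by CLSI broth methods, except that organisms were grown in brain–heart–infusion medium. The panel comprised wild-type and resistant E. coli and A. baumannii strains, including 12 strains whose details are given by reference.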

Acinetobacter baumannii [7] = test: Antibacterial activity against multidrug resistant Acinetobacter baumannii by broth microdilution method; format: functional; details: Acinetobacter baumannii; in short: as §1
Acinetobacter baumannii [8] = test: Antibacterial activity against fluoroquinolone resistant Acinetobacter baumannii isolate MMX2240 by CLSI M100-S17 protocol based method; format: functional
Escherichia coli [9] = test: Antibacterial activity against multidrug resistant Escherichia coli by broth microdilution method; format: functional; details: Escherichia coli; for MIC: read-out: MIC; in short: as §1
Klebsiella pneumoniae = test: Antibacterial activity against wild type Klebsiella pneumoniae ATCC 35657 by CLSI M100-S17 protocol based method; format: functional
Escherichia coli [10] = test: Antibacterial activity against quinolone resistant Escherichia coli by broth microdilution method; format: functional; details: Escherichia coli; for MIC: read-out: MIC; in short: as §1
Mus musculus [11] = test: Terminal half life in CD1 mouse plasma at 10 mg/kg, iv by LC-MS/MS analysis; format: ADME, organism-based; details: in vivo
Acinetobacter baumannii [12] = test: Antibacterial activity against carbapenem resistant Acinetobacter baumannii by broth microdilution method; format: functional; details: Acinetobacter baumannii; in short: as §1
Mus musculus [13] = test: AUC (0 to 24 hrs) in CD1 mouse plasma at 10 mg/kg, iv by LC-MS/MS analysis; format: ADME, organism-based; design: time < 24 hr, dose 10 mg/kg, route intravenous; details: in vivo
In short: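 CD-1 mice given a single 10 mg/kg iv dose (n = 3), in either 10% DMSO plus 1% Tween 80 in pH 8.0 phosphate buffer or 20% (2-hydroxypropyl)-β-cyclodextrin in pH 4.0 citrate buffer; plasma exposure measured.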

Escherichia coli [14] = test: Antibacterial activity against beta-lactam resistant Escherichia coli by broth microdilution method; format: functional; details: Escherichia coli; for MIC: read-out: MIC; in short: as §1
Escherichia coli [15] = test: Antibacterial activity against wild type Escherichia coli by broth microdilution method; format: functional; in short: as §1
Acinetobacter baumannii [16] = test: Antibacterial activity against aminoglycoside resistant Acinetobacter baumannii by broth microdilution method; format: functional; details: Acinetobacter baumannii; in short: as §1
Acinetobacter baumannii [17] = test: Antibacterial activity against wild type Acinetobacter baumannii ATCC BAA-747 by CLSI M100-S17 protocol based method; format: functional
Acinetobacter baumannii [18] = test: Antibacterial activity against beta-lactam resistant Acinetobacter baumannii by broth microdilution method; format: functional; details: Acinetobacter baumannii; in short: as §1
Acinetobacter baumannii [19] = test: Antibacterial activity against quinolone resistant Acinetobacter baumannii by broth microdilution method; format: functional; details: Acinetobacter baumannii; in short: as §1
Mus musculus [20] = test: Volume of distribution at steady state in CD1 mouse plasma at 10 mg/kg, iv by LC-MS/MS analysis; format: ADME, organism-based; details: in vivo
Escherichia coli [21] = test: Antibacterial activity against wild type Escherichia coli ATCC 25922 in presence of HSA by CLSI M100-S17 protocol based method; format: functional
Escherichia coli [22] = test: Antibacterial activity against quinolone resistance Escherichia coli isolate ELZ4251 harboring gyrA/parC mutant by CLSI M100-S17 protocol based method; format: functional
Escherichia coli [23] = test: Antibacterial activity against aminoglycoside resistant Escherichia coli by broth microdilution method; format: functional; details: Escherichia coli; for MIC: read-out: MIC; in short: as §1
[24] = Fraction unbound in mouse plasma at 1 uM by equilibrium dialysis method; format: ADME, cell-free
[25] = Oral bioavailability in CD1 mouse plasma by LC-MS/MS analysis; format: ADME, organism-based

## CCNCc1cc2c3c(ccc2n1C)-c1[nH]c(=O)c(C(=O)O)c(O)c1CCC3
Escherichia coli [1]
  MIC: 6.3 µg/mL (≈ 16.5 µM)
Escherichia coli [2]
  MIC: 12.5 µg/mL (≈ 32.8 µM)
[3]
  IC50: 19 µM

## CCNCc1cc2cc3c(cc2n1C)Cc1c-3[nH]c(=O)c(C(=O)O)c1O
Escherichia coli [1]
  MIC: > 62.5 µg/mL
Escherichia coli [2]
  MIC: > 62.5 µg/mL
[4]
  IC50: > 11.1 µM
[3]
  IC50: > 11.1 µM

## CN(C)Cc1cc2cc3c(cc2n1C)OCCc1c-3[nH]c(=O)c(C(=O)O)c1O
Escherichia coli [5]
  Ratio: 2 - 4
Acinetobacter baumannii [6]
  MIC: 0.25 to 16 µg/mL (≈ 0.652 to 41.7 µM)
  MIC50: 2 µg/mL (≈ 5.22 µM)
  MIC90: 16 µg/mL (≈ 41.7 µM)
Acinetobacter baumannii [7]
  MIC50: 2 µg/mL (≈ 5.22 µM)
  MIC90: 16 µg/mL (≈ 41.7 µM)
Escherichia coli [1]
  MIC: 1 µg/mL (≈ 2.61 µM)
Acinetobacter baumannii [8]
  MIC: 3.9 µg/mL (≈ 10.2 µM)
Escherichia coli [9]
  MIC50: 0.5 µg/mL (≈ 1.3 µM)
  MIC90: 2 µg/mL (≈ 5.22 µM)
  MIC: 0.25 to 8 µg/mL (≈ 0.652 to 20.9 µM)
Klebsiella pneumoniae
  MIC: 1 µg/mL (≈ 2.61 µM)
Escherichia coli [10]
  MIC50: 0.5 µg/mL (≈ 1.3 µM)
  MIC90: 2 µg/mL (≈ 5.22 µM)
  MIC: 0.25 to 8 µg/mL (≈ 0.652 to 20.9 µM)
Mus musculus [11]
  beta t1/2: 3.1 h
Acinetobacter baumannii [12]
  MIC50: 2 µg/mL (≈ 5.22 µM)
  MIC90: 16 µg/mL (≈ 41.7 µM)
Mus musculus [13]
  AUC: 2930 ng·h/mL
Escherichia coli [14]
  MIC50: 0.5 µg/mL (≈ 1.3 µM)
  MIC90: 2 µg/mL (≈ 5.22 µM)
  MIC: 0.25 to 8 µg/mL (≈ 0.652 to 20.9 µM)
Escherichia coli [15]
  MIC50: 0.5 µg/mL (≈ 1.3 µM)
  MIC90: 2 µg/mL (≈ 5.22 µM)
Escherichia coli [2]
  MIC: 1 µg/mL (≈ 2.61 µM)
Acinetobacter baumannii [16]
  MIC50: 2 µg/mL (≈ 5.22 µM)
  MIC90: 16 µg/mL (≈ 41.7 µM)
Acinetobacter baumannii [17]
  MIC: 2 µg/mL (≈ 5.22 µM)
Acinetobacter baumannii [18]
  MIC50: 2 µg/mL (≈ 5.22 µM)
  MIC90: 16 µg/mL (≈ 41.7 µM)
Acinetobacter baumannii [19]
  MIC50: 2 µg/mL (≈ 5.22 µM)
  MIC90: 16 µg/mL (≈ 41.7 µM)
Mus musculus [20]
  Vdss: 7.6 L/kg
Escherichia coli [21]
  MIC: 2 µg/mL
Escherichia coli [22]
  MIC: 1.6 µg/mL (≈ 4.17 µM)
Escherichia coli [23]
  MIC50: 0.5 µg/mL (≈ 1.3 µM)
  MIC90: 2 µg/mL (≈ 5.22 µM)
  MIC: 0.25 to 8 µg/mL (≈ 0.652 to 20.9 µM)
[24]
  Fu: 0.21

## Cn1c(CN2CCCC2)cc2cc3c(cc21)CCCc1c-3[nH]c(=O)c(C(=O)O)c1O
[25]
  bioavailability: 33%
Acinetobacter baumannii [6]
  MIC50: 2 µg/mL (≈ 4.91 µM)
  MIC90: 16 µg/mL (≈ 39.3 µM)
Acinetobacter baumannii [7]
  MIC50: 2 µg/mL (≈ 4.91 µM)
  MIC90: 16 µg/mL (≈ 39.3 µM)
Acinetobacter baumannii [7]; read-out: MIC
  MIC: 0.12 to 16 µg/mL (≈ 0.295 to 39.3 µM)
Escherichia coli [1]
  MIC: 0.78 µg/mL (≈ 1.91 µM)
Acinetobacter baumannii [8]
  MIC: 1.6 µg/mL (≈ 3.93 µM)
Escherichia coli [9]
  MIC90: 0.5 µg/mL (≈ 1.23 µM)
  MIC: 0.12 to 0.5 µg/mL (≈ 0.295 to 1.23 µM)
Klebsiella pneumoniae
  MIC: 0.78 µg/mL (≈ 1.91 µM)
Escherichia coli [10]
  MIC90: 0.5 µg/mL (≈ 1.23 µM)
  MIC: 0.12 to 0.5 µg/mL (≈ 0.295 to 1.23 µM)
Mus musculus [11]
  beta t1/2: 2.8 h
Acinetobacter baumannii [12]
  MIC50: 2 µg/mL (≈ 4.91 µM)
  MIC90: 16 µg/mL (≈ 39.3 µM)
Acinetobacter baumannii [12]; read-out: MIC
  MIC: 0.12 to 16 µg/mL (≈ 0.295 to 39.3 µM)
Mus musculus [13]
  AUC: 4050 ng·h/mL
Escherichia coli [14]
  MIC90: 0.5 µg/mL (≈ 1.23 µM)
  MIC: 0.12 to 0.5 µg/mL (≈ 0.295 to 1.23 µM)
Escherichia coli [15]
  MIC90: 0.5 µg/mL (≈ 1.23 µM)
Escherichia coli [2]
  MIC: 0.78 µg/mL (≈ 1.91 µM)
Acinetobacter baumannii [16]
  MIC50: 2 µg/mL (≈ 4.91 µM)
  MIC90: 16 µg/mL (≈ 39.3 µM)
Acinetobacter baumannii [16]; read-out: MIC
  MIC: 0.12 to 16 µg/mL (≈ 0.295 to 39.3 µM)
Acinetobacter baumannii [17]
  MIC: 0.78 µg/mL (≈ 1.91 µM)
Acinetobacter baumannii [18]
  MIC50: 2 µg/mL (≈ 4.91 µM)
  MIC90: 16 µg/mL (≈ 39.3 µM)
Acinetobacter baumannii [18]; read-out: MIC
  MIC: 0.12 to 16 µg/mL (≈ 0.295 to 39.3 µM)
Acinetobacter baumannii [19]
  MIC50: 2 µg/mL (≈ 4.91 µM)
  MIC90: 16 µg/mL (≈ 39.3 µM)
Acinetobacter baumannii [19]; read-out: MIC
  MIC: 0.12 to 16 µg/mL (≈ 0.295 to 39.3 µM)
Mus musculus [20]
  Vdss: 8.1 L/kg
Escherichia coli [21]
  MIC: 6.3 µg/mL
Escherichia coli [22]
  MIC: 1.6 µg/mL (≈ 3.93 µM)
Escherichia coli [23]
  MIC90: 0.5 µg/mL (≈ 1.23 µM)
  MIC: 0.12 to 0.5 µg/mL (≈ 0.295 to 1.23 µM)
[24]
  Fu: 0.11
